From PMC2743114 (Journal of immunological methods, 2009)
Each block holds one compound with its values, some of them ahead of it.

Assays:
[1] = biological target: T1, hCD1b dimer (Homo sapiens, UniProt P29016); assay: Direct ELISA binding of Biotinyl PE without competitor; settings: pH 4–10 tested, Biotinyl PE 1μg/mL, overnight 37°C, no competitor
Outline: (§1)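 Biotinyl PE (1μg/mL) was incubated overnight at 37°C with hCD1 dimer or mouse IgG1 isotype control. Incubation was in PBS adjusted with HCl or NaOH to pH 4–10, in plates coated with anti-mouse IgG Fc antibody. A well without biotinylated PE at pH 7 served as background. Assays were run in triplicate.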

[2] = biological target: T2, hCD1c dimer (Homo sapiens, UniProt P29017); assay: as above; settings: pH 4–10 tested, Biotinyl PE 1μg/mL, overnight 37°C, no competitor
T2 sequence (P29017 18-302 limits assumed): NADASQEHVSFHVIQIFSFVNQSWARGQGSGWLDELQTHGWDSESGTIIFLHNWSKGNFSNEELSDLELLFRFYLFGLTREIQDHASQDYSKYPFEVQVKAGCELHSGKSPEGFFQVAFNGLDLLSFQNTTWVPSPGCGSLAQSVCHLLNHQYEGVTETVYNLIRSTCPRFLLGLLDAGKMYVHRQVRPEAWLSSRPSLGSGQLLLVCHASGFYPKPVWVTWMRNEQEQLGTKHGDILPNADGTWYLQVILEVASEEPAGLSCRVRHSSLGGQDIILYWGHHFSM
Outline: as §1

[3] = biological target: T3, hCD1d dimer (Homo sapiens, UniProt P15813); assay: Direct ELISA binding of Biotinyl PE without competitor; settings: Biotinyl PE 1μg/mL
T3 sequence (P15813 20-301 limits assumed): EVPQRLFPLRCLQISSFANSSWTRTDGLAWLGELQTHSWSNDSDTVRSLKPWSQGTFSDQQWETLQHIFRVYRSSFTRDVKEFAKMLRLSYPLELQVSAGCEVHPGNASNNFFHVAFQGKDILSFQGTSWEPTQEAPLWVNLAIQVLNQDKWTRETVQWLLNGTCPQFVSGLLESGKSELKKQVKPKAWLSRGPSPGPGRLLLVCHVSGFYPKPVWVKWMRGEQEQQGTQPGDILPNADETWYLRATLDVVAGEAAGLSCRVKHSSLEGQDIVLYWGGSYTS

[4] = system: mouse IgG1; assay: Direct ELISA binding of Biotinyl PE to isotype control; settings: specificity control
Outline: as §1

[5] = biological target: T1, hCD1b dimer; assay: Competitive ELISA assay; type: binding
Outline: (§2)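 Dimers are hCD1 α1–α3 fused to mouse IgG with β2m, expressed in J558L cells and purified on Protein G. Plates were coated overnight at 4°C with goat anti-mouse IgG Fc (10μg/mL, pH 9.6), then blocked 1 h. Dimer (5μg/mL), competitor lipid and Biotinyl PE (2μg/mL) in PBS were incubated overnight at 37°C and detected with HRP-avidin. Assays were run in triplicate. Ki = IC50/(1+[B-PE]/Kd), with Kd fitted from competitor-free Biotinyl PE titration.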

[6] = biological target: T2, hCD1c dimer; assay: Competitive ELISA assay; type: binding
Outline: as §2

[7] = biological target: T3, hCD1d dimer; assay: Competitive ELISA assay; type: binding
Outline: as §2

T1 sequence (P29016 18-303 limits assumed): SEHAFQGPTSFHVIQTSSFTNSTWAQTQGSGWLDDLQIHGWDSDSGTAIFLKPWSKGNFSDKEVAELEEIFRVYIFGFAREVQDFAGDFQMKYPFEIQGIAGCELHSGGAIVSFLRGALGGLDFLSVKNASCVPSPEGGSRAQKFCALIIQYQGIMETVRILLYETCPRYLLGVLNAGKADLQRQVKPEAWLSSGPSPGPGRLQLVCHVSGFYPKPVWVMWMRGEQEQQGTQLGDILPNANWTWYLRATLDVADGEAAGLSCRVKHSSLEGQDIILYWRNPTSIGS

- optimal pH for binding to CD1b [1]: 4-5
- optimal pH for binding to CD1c [2]: 4-5
- time to reach a peak level of binding to hCD1d ([3]; 37°C, optimal condition): 8 h
- optimal pH for binding to CD1d ([3]; pH 4–10 tested, overnight 37°C, no competitor): 5-7
- binding to mouse IgG1 (isotype control) [4]: failed to bind
Compound: CCCCCCCC/C=C\CCCCCCCC(=O)OC[C@H](COP(=O)(O)OCCNC(=O)CCCC[C@@H]1SC[C@@H]2NC(=O)N[C@@H]21)OC(=O)CCCCCCC/C=C\CCCCCCCC [Biotinyl PE, 1,2-Dioleoyl-sn-Glycero-3-Phosphoethanolamine-N-(Biotinyl)]

Compound: Mycolic acid
- binding to CD1b (inhibition of Biotinyl PE binding), in words ([5]; competitive ELISA): unable to detect the binding

- Ki [5]: 2840 nM
- Ki [6]: 1370 nM
- Ki [7]: 97 nM
Compound: CCCCCCCCCCCCCCCCCCCCCCCCCC(=O)N[C@@H](CO[C@H]1O[C@H](CO)[C@H](O)[C@H](O)[C@H]1O)[C@H](O)[C@H](O)CCCCCCCCCCCCCC [α-GalCer, α-galactosylceramide]
